RGS4 pot: potentiators or activators of RGS4 | HEK293 M3R/inducible RGS4, carbachol calcium flux Fluo4; stronger effect = lower value | B-score at 10 µM | 0.92% of 310,000 active;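 active means B-score of the integrated calcium signal more than 4 SD below the library mean, with starting fluorescence not abnormally high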;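 further: negative B-score means reduced calcium response which marks RGS4 activation or potentiation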
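Test system: HEK293 cells with stable M3R and inducible RGS4; also added: carbachol at ECmax as muscarinic agonist stimulus; schedule: dye loading 30 min 37 °C, buffer rest 30 min RT; technique: kinetic calcium fluorescence imaging with Fluo4-AM dye, 2 µM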
MrgX1 antag: blocks BAM8-22 activation of human MrgX1 receptor | 1.3% of 310,000 active | B-score at 10 µM | MRGX1-HEK293 calcium flux, Fluo-4, BAM8-22 antagonism; stronger effect = lower value | Q96LB2;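 active means calcium-response B-score plate-corrected more than 3 library SD below zero, starting fluorescence within 5 deviations, no agonist response on first addition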;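 further: peak minus trough fluorescence over baseline after final BAM8-22 challenge near maximal dose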
Target sequence (Q96LB2 whole entry, looked up): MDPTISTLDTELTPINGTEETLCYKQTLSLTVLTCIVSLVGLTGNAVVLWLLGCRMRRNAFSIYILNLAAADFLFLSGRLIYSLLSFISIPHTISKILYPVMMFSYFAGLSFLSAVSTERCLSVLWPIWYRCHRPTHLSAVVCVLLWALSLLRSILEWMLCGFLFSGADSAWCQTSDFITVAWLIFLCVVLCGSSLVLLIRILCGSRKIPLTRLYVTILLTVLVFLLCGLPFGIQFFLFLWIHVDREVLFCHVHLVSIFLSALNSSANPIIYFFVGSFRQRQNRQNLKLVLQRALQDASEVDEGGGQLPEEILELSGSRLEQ
RGS4 block: human RGS4 inhibition | P49798 | HEK293 M3R/RGS4 inducible, Fluo-4 calcium flux; stronger effect = higher value; triggered by carbachol at its EC20 | 0.45% of 310,000 active | B-score at 10 µM;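 active means B-score, a plate-corrected calcium signal, over three deviations above library mean, with baseline fluorescence within five deviations of library mean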;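 further: RGS4 expression induced by doxycycline in cells with stable M3 receptor; B-score is computed from the integrated fluorescence ratio over baseline after carbachol; higher B-score means a larger calcium signal and so more RGS4 inhibition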
Target sequence (P49798 whole entry, looked up): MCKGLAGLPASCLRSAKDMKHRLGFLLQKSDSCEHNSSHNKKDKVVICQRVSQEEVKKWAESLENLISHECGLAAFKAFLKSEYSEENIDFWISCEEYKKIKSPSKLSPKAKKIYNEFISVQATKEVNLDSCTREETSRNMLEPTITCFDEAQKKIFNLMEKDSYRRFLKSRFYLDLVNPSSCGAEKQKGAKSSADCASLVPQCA
MrgX1 PAM: allosterically activates human MrgX1 receptor signaling | Q96LB2 | MrgX1-HEK293, Fluo-4 calcium flux, FDSS; stronger effect = higher value | B-score at 10 µM | 0.63% of 310,000 active | AID 588675;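 active means plate-corrected calcium response at least 3 library SD above typical, normal starting fluorescence, not activating the receptor alone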;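 further: compound read alongside a low EC10 to EC30 dose of BAM8-22 agonist; peak minus trough fluorescence over baseline measured at the second addition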
MrgX1 ag: agonists of human MrgX1 receptor | B-score at 10 µM | 0.44% of 310,000 active | AID 588627 | MrgX1-HEK293 cells, Fluo-4 calcium fluorescence, agonist mode; stronger effect = higher value;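 active means calcium response B-score plate-corrected fluorescence ratio at least 3 library SD, with starting fluorescence B-score inside 5 SD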
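Material – MrgX1-expressing HEK293 cells · Input – 15,000 cells seeded per well · Dosing – compound as first of three additions · Times – overnight seeding, then 1 h dark dye loading · Measured by – kinetic Fluo-4 NW fluorescence of intracellular calcium · Read-out – B-scored fluorescence response ratio · Benchmarks – positive and negative control wells on each plate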
RGS4 activ val: confirmation of RGS4 activators; AID 602282; HEK293 M3R/RGS4 inducible, carbachol calcium flux Fluo4; inhibition, % at 10 µM; 89% of 1,100 active; shares compounds with RGS4 pot;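 active means inhibition above 3 SD of the buffer control wells, cut at about 41% in these data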;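 further: signal is the integrated peak-minus-minimum Fluo4 fluorescence over baseline ratio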
RGS4 act ctr: counter-screen for RGS4 activators: effect in non-induced cells. HEK293 M3R non-induced RGS4, Fluo4 calcium flux; after carbachol challenge at its EC90. shares compounds with RGS4 pot. inhibition, % at 10 µM. 82% of 1,100 active;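 active means inhibition exceeding 3 SD of buffer-only control wells, cut at about 26% in these data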;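 further: percent drop in integrated peak-minus-baseline over baseline Fluo4 ratio after carbachol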
Numbers stand for hits; i = inactive; nt = no result shown. A selection: hits, their analogues and other compounds. The true share with any hit is near 3.5%.

SMILES	RGS4 pot	MrgX1 antag	RGS4 block	MrgX1 PAM	MrgX1 ag	RGS4 activ val	RGS4 act ctr
CCn1ccnc1CN1CCc2c([nH]c3ccccc23)C1C(C)(C)C (stereo unspecified)	i	i	i	i	i	nt	nt
CCOC(=O)c1cnc(SCc2nc(N)nc(Nc3ccc(C)cc3)n2)nc1N	i	i	i	i	i	nt	nt
O=S(=O)(Nc1cccc(-c2nnco2)c1)c1ccc(F)cc1F	i	i	i	i	i	nt	nt
COc1ccccc1NC(=O)Nc1nc(CC(=O)N2CCN(c3ccc(F)cc3)CC2)cs1	-8.2	i	i	i	i	56	i
COc1ccccc1OCC(=O)Nc1nnc(C2CCCC2)s1	i	i	i	i	i	nt	nt
COc1cc(-c2nnn(CC(=O)NC3CCS(=O)(=O)C3)n2)ccc1OCc1ccccc1 (stereo unspecified)	i	i	i	i	i	nt	nt
CCCCOc1ccc(C(O)C(CN2CCCCC2)c2ccccc2)cc1 (stereo unspecified)	-7.6	i	i	i	i	58	84
Cc1ccccc1OCC(=O)NC(=S)Nc1ccccc1N1CCN(S(C)(=O)=O)CC1	-9.1	i	i	i	i	62	i
CCN(CC)CCNC(=O)c1cc2c(=O)n(CC)c3ccccc3c2s1	-8.44	i	i	i	i	54.0	83.8
CN=C1CC(SC)=C1c1ccc(C)cc1	i	i	i	i	i	nt	nt
COc1ccc(/C=C/CN2CCCC(CCC(=O)NCc3ccc(F)c(F)c3)C2)cc1 (stereo unspecified)	-7.8	i	i	i	i	92	87
O=S(=O)(Nc1ccc(Cl)cc1)c1ccc(N2CCOCC2)c(NC(=S)NC2CC2)c1	-12	i	i	i	i	i	i
COc1cccc(NC(=O)CN(C)C(=O)Cn2c(=O)oc3ccccc32)c1	i	i	i	i	i	nt	nt
Cc1cccc(N2CCN(C(=O)CSc3nc4ccccc4nc3N3CC(C)OC(C)C3)CC2)c1C (stereo unspecified)	-8.1	i	i	i	i	85	84
CC(C)[C@@H](C(=O)N[C@@H](Cc1ccccc1)C(=O)O)N1C(=O)N2CCc3c([nH]c4ccccc34)[C@@]2(C)C1=O	i	i	i	i	i	nt	nt
COc1ccc(-c2csc3ncnc(N4CCN(Cc5ccccc5)CC4)c23)cc1	-7.7	i	i	i	i	i	i
C=C(C)CSc1nc2sc3c(c2c(=O)n1C1CCCCC1)CCN(C)C3	-7.8	i	i	i	i	93	86
CCN(Cc1ccccc1)Cc1ccc(OCc2ccccc2)cc1	-8.3	i	i	i	i	93	70
CCOC(=O)C1=C(C)NC(C)=C(C(=O)OCC)C1C(=O)OCC(=O)NC1(C#N)CCCCC1	-11.1	i	i	i	i	45.5	i
COc1ccc(CNC(=O)C/C(C)=N/NC(=O)COc2cccc(C)c2)cc1	i	i	i	i	i	nt	nt
N#CCCn1ncn(-c2ccccc2)c1=S	i	i	i	i	i	nt	nt
Cc1ccc(/C=C2\Oc3cc(OCC(=O)NN)ccc3C2=O)o1	i	i	i	i	i	nt	nt
O=C(Nc1ccc(F)cc1)/C(=C1/CCCCCN1)[N+](=O)[O-]	i	i	i	i	i	nt	nt
Cc1cccc2cc3c(N)c(C(=O)Nc4ccc(N5CCOCC5)cc4)sc3nc12	-11	-5.4	i	i	i	92	74
Cc1cc(C)cc(NC(=O)C2C3C=CC4(O3)C2C(=O)N(CCCN(C)C)C4C(=O)NC2CCCC(C)C2C)c1 (stereo unspecified)	i	i	i	i	i	nt	nt
SMILES	RGS4 pot	MrgX1 antag	RGS4 block	MrgX1 PAM	MrgX1 ag	RGS4 activ val	RGS4 act ctr
CC(C)CN(CCCNC(=O)CN1N=C(c2ccc(Cl)cc2)CCC1=O)CC(C)C	i	i	i	i	i	nt	nt
CNc1nnc(-c2ccncc2)s1	i	i	i	i	i	nt	nt
Cc1c(C(=O)N(C)C2CCCCC2)sc2ncnc(N3CCN(c4ccccc4)CC3)c12	-9.65	i	i	i	i	i	28.3
COc1ccc(C2=NS(=O)(=O)N(C)C(C(=O)Nc3ccc(F)cc3F)=C2)cc1	i	i	i	i	i	nt	nt
CCN(CC)CCNC(C(=O)Nc1cccc(C(C)=O)c1)c1ccccc1 (stereo unspecified)	-13	-5	i	i	i	90	45
CCN1CCN(C(=O)c2ccc3nc(-c4ccccc4)c(-c4ccccc4)nc3c2)CC1	-9.44	i	i	i	i	73.0	83.8
CCNc1nc(NC(C)(C)C)nc(N2CCCCC2)n1	-7.9	i	i	i	i	94	93
COc1ccccc1N=Nc1c(C)n[nH]c1C	i	i	i	i	i	nt	nt
CCOc1ccc2oc(C(=O)N3CCN(c4ccccc4OCC)CC3)c(C)c2c1	-10	i	i	i	i	92	79
COc1cc(SC)ccc1C(=O)NCC1CCCCC1	i	i	i	i	i	nt	nt
O=C(Nc1cccc(O)c1)c1ccccc1[N+](=O)[O-]	i	i	i	i	i	nt	nt
CCC(C(=O)O)P(=O)(c1ccc(Cl)cc1)c1ccc(Cl)cc1 (stereo unspecified)	i	i	i	i	i	nt	nt
CCN(CC)CCCNC(=O)c1cc2c(Cl)nc3ccccc3c2s1	-7.7	i	i	i	i	68.0	83.8
CCSc1nnc(NC(=O)C(NC(=O)c2ccc(Cl)cc2)C(C)C)s1 (stereo unspecified)	-9.43	i	i	i	i	i	i
Fc1ccc(N2CCN(C3=Nc4cccc5cccc3c45)CC2)cc1	-13	i	i	i	i	94	74
CN1CCN(c2ccc(NC(=O)C(C)(c3ccccc3)c3ccccc3)cc2)CC1	i	i	i	i	i	nt	nt
CC(C)(C)c1ccc(C(=O)N2CCC(NC(=O)c3ccccc3)CC2)cc1	i	i	i	i	i	nt	nt
Cc1nnc(SCC(=O)NC(=O)Nc2ccc3c(c2)OCCO3)n1N	i	i	i	i	i	nt	nt
c1ccc(CNc2ncnc3sc4c(c23)CCC4)nc1	i	i	i	i	i	nt	nt
COc1ccc2c(c1)C=C([C@@H]1C[C@H]3CN(c4ccccc4)C(=O)[C@]34CCCN14)CO2	-10	i	i	i	i	70	84
Cc1c2cnn(CC(=O)N3CCN(c4ncccn4)CC3)c(=O)c2c(C)n1Cc1ccc(F)cc1	i	i	i	i	i	nt	nt
O=C(NCc1cccnc1)C(=O)NCC1OCCN1S(=O)(=O)c1ccc(F)cc1 (stereo unspecified)	i	i	i	i	i	nt	nt
COc1cccc(-c2nc3c(c(SCC(=O)N4CCOCC4)n2)Cc2c(CO)cnc(C)c2O3)c1	-8.1	i	i	i	i	40	84
CSc1ccc(C(=O)C2CCCN(Cc3ccc(N4CCNC4=O)cc3)C2)cc1 (stereo unspecified)	-8	i	i	i	i	91	57
Cc1nccn1CCOc1ccc(Cl)cc1	i	i	i	i	i	nt	nt
CC(C)(C)NC(=O)COC(=O)c1c2c(nc3ccccc13)CCC2	-9.6	i	i	i	i	44	i
